{"source": "ChEMBL document CHEMBL4024709", "about": "“Synthesis and biological evaluation of hypoxia-activated prodrugs of SN-38” (Eur J Med Chem, 2017)", "key": {"[1]": {"test": "Stability of the compound in mouse liver microsomes assessed as compound remaining at 5 uM after 6 hrs in absence of NADPH by HPLC method", "assay_type": "ADME, microsome", "conditions": "read-out: Stability", "method_in_brief": "(§1)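 Final mix: 5 µM compound, mouse liver microsomes 1 mg/mL, 5 mM MgCl2, ±1 mM NADPH, in 10 mM PBS pH 7.4 at 37 °C. Preincubated, then started by adding microsomes. Samples at 0–6 h quenched with cold methanol and centrifuged. Supernatant run on C18 HPLC (5–95% CH3CN/0.1% TFA, 373 nm); percent remaining at 6 h.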"}, "[2]": {"test_system": "NCI-H460", "test": "Selectivity ratio of IC50 for human NCI-H460 cells under normoxic condition to IC50 for human NCI-H460 cells under hypoxic condition"}, "[3]": {"test": "Stability of the compound in mouse liver microsomes assessed as compound remaining at 5 uM after 6 hrs in presence of NADPH by HPLC method", "assay_type": "ADME, microsome", "conditions": "read-out: Stability", "method_in_brief": "as §1"}, "[4]": {"test": "Stability of the compound in phosphate buffered saline assessed as compound remaining at 5 uM after 48 hrs by HPLC method", "assay_type": "physicochemical", "conditions": "read-out: Stability", "method_in_brief": "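Compound held in 10 mM PBS pH 7.4 at 37 °C for 48 h; percent remaining measured.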"}, "[5]": {"test_system": "HT-29", "test": "Cytotoxicity against human HT-29 cells pretreated for 24 hrs under hypoxic condition followed by compound washout measured after 72 hrs by MTT assay", "assay_type": "functional, cell-based", "method_in_brief": "(§2)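 HT29 in McCoy's 5A, H460 in RPMI 1640, each with 10% FBS and 1% pen-strep, 37 °C, 5% CO2. Seeded and grown 24 h, then exposed for 24 h to serial dilutions (DMSO ≤0.1% final) in hypoxia (94% N2/5% CO2/1% O2 chamber) or air.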"}, "[6]": {"test_system": "HT-29", "test": "Selectivity ratio of IC50 for human HT-29 cells under normoxic condition to IC50 for human HT-29 cells under hypoxic condition"}, "[7]": {"test_system": "NCI-H460", "test": "Cytotoxicity against human NCI-H460 cells pretreated for 24 hrs under normoxic condition followed by compound washout measured after 72 hrs by MTT assay", "assay_type": "cell-based", "method_in_brief": "as §2"}, "[8]": {"test_system": "HT-29", "test": "Cytotoxicity against human HT-29 cells pretreated for 24 hrs under normoxic condition followed by compound washout measured after 72 hrs by MTT assay", "assay_type": "cell-based", "method_in_brief": "as §2"}, "[9]": {"test_system": "NCI-H460", "test": "Cytotoxicity against human NCI-H460 cells pretreated for 24 hrs under hypoxic condition followed by compound washout measured after 72 hrs by MTT assay", "assay_type": "functional, cell-based", "method_in_brief": "as §2"}}, "data": [{"smiles": "CCc1c2c(nc3ccc(OC(=O)N(C)CCN(C)C(=O)OCc4cnc([N+](=O)[O-])n4C)cc13)-c1cc3c(c(=O)n1C2)COC(=O)[C@]3(O)CC", "values": [{"measurement": "remaining at 6 h, 5 µM", "setting": "[1]", "value": 92, "unit": "%"}, {"measurement": "Ratio IC50", "setting": "[2]", "value": 1.09}, {"measurement": "remaining at 6 h, 5 µM", "setting": "[3]", "value": 13, "unit": "%"}, {"measurement": "remaining at 48 h, 5 µM", "setting": "[4]", "value": 99, "unit": "%"}, {"measurement": "IC50", "setting": "[5]", "value": 75.9, "unit": "µM"}, {"measurement": "Ratio IC50", "setting": "[6]", "value": ">1.32"}, {"measurement": "IC50", "setting": "[7]", "value": 8.27, "unit": "µM"}, {"measurement": "IC50", "setting": "[8]", "value": "> 100", "unit": "µM"}, {"measurement": "IC50", "setting": "[9]", "value": 7.56, "unit": "µM"}]}, {"smiles": "Cn1c(COP(=O)(NCCBr)NCCBr)cnc1[N+](=O)[O-]", "note": "[EVOFOSFAMIDE]", "values": [{"measurement": "Ratio IC50", "setting": "[2]", "value": 5.61}, {"measurement": "IC50", "setting": "[5]", "value": 49.5, "unit": "µM"}, {"measurement": "Ratio IC50", "setting": "[6]", "value": ">2.02"}, {"measurement": "IC50", "setting": "[7]", "value": 51, "unit": "µM"}, {"measurement": "IC50", "setting": "[8]", "value": "> 100", "unit": "µM"}, {"measurement": "IC50", "setting": "[9]", "value": 9.08, "unit": "µM"}]}, {"smiles": "CCc1c2c(nc3ccc(OCc4cnc([N+](=O)[O-])n4C)cc13)-c1cc3c(c(=O)n1C2)COC(=O)[C@]3(O)CC", "values": [{"measurement": "remaining at 6 h, 5 µM", "setting": "[1]", "value": 94, "unit": "%"}, {"measurement": "Ratio IC50", "setting": "[2]", "value": 3.71}, {"measurement": "remaining at 6 h, 5 µM", "setting": "[3]", "value": 72, "unit": "%"}, {"measurement": "remaining at 48 h, 5 µM", "setting": "[4]", "value": 100, "unit": "%"}, {"measurement": "IC50", "setting": "[5]", "value": 3.89, "unit": "µM"}, {"measurement": "Ratio IC50", "setting": "[6]", "value": 3.82}, {"measurement": "IC50", "setting": "[7]", "value": 0.52, "unit": "µM"}, {"measurement": "IC50", "setting": "[8]", "value": 14.9, "unit": "µM"}, {"measurement": "IC50", "setting": "[9]", "value": 0.14, "unit": "µM"}]}, {"smiles": "CCc1c2c(nc3ccc(O)cc13)-c1cc3c(c(=O)n1C2)COC(=O)[C@]3(O)CC", "note": "[7-ETHYL-10-HYDROXYCAMPTOTHECIN]", "values": [{"measurement": "Ratio IC50", "setting": "[2]", "value": 0.83}, {"measurement": "IC50", "setting": "[5]", "value": 3.71, "unit": "µM"}, {"measurement": "Ratio IC50", "setting": "[6]", "value": 0.74}, {"measurement": "IC50", "setting": "[7]", "value": 0.05, "unit": "µM"}, {"measurement": "IC50", "setting": "[8]", "value": 2.74, "unit": "µM"}, {"measurement": "IC50", "setting": "[9]", "value": 0.06, "unit": "µM"}]}]}
